From PubChem BioAssay AID588419 (The Scripps Research Institute Molecular Screening Center, 2011)
Calls of active or inactive are those of the source.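 How the source made its calls: active means IC50 at or below 1000 nM for PAD4 enzyme inhibition; inactive means IC50 above 1000 nM.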

Molecular target: Protein-arginine deiminase type-4 (Homo sapiens) (UniProt Q9UM07)
Test: PAD4 enzyme inhibition potency, late-stage follow-up, biochemical, BAEE substrate, citrulline absorbance, 0-6 µM range (AID 588419)
Conditions: recombinant PAD4, BAEE citrulline colorimetric absorbance
How it was run: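 assay system = recombinant PAD4 | buffer or medium = Tris-HCl pH 7.6, CaCl2, DTT | reagent = 10 mM BAEE | compound dosing = Seven-point compound series spanning 0 to 6 µM | incubation = 15 min preincubation plus 15 min reaction, 37 °C | measured by = absorbance at 540 nm | read-out basis = IC50 from citrulline formation, quantified via citrulline standard curve | replication = duplicate dose-response curves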

Protein-arginine deiminase type-4 (Homo sapiens), sequence (Q9UM07 whole entry, looked up): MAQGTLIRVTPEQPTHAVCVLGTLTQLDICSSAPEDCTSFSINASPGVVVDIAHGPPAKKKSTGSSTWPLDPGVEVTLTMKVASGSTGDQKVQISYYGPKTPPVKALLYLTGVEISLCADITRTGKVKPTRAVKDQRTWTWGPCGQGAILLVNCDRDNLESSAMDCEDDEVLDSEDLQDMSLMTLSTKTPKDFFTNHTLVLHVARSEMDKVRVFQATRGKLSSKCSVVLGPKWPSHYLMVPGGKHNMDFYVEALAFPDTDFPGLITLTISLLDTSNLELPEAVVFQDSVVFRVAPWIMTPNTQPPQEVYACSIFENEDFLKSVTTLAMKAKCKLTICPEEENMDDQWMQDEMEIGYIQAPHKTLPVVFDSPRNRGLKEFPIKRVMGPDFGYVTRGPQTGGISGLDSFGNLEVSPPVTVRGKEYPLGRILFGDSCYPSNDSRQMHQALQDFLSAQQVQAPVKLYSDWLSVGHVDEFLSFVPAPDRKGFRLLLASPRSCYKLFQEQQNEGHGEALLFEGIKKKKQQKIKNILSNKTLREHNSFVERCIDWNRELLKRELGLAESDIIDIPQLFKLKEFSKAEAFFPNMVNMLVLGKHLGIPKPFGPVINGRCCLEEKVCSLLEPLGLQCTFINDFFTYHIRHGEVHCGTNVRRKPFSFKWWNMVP

IC50: inactive
SMILES: COC1=C(I)C(=O)c2nc(C#N)ccc2C1=O
